Source: ChEMBL document CHEMBL1124369, “Pyrido[3,4-e]-1,2,4-triazines and related heterocycles as potential antifungal agents” (1989)
Values after ≈ are worked out from the molar mass of the structure shown.

How the values were obtained:
Candida albicans [1] = assay: Antifungal activity against Candida albicans; format: functional
In short: (§1)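 Agar dilution MIC. Twofold serial drug dilutions in yeast nitrogen base medium with 1% dextrose, 0.15% asparagine and 1.5% agar. Agar surfaces inoculated using a Steers multiple inocula replicator, then incubated at 35 °C for 24-48 h. MIC was recorded as the lowest concentration inhibiting visible growth. Amphotericin B, miconazole and nystatin served as controls.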

Aspergillus niger [2] = assay: Antifungal activity against Aspergillus niger; format: functional; in short: as §1
Candida parapsilosis = assay: Antifungal activity against Candida parapsilosis; format: functional; in short: as §1
Candida tropicalis [3] = assay: Antifungal activity against Candida tropicalis; format: functional; in short: as §1
Trichophyton rubrum [4] = assay: Antifungal activity against Trichophyton rubrum; Range is 32-64; format: functional; in short: as §1
Trichophyton benhamiae [5] = assay: Antifungal activity against Trichophyton mentagrophytes; Range is 64-128; format: functional, trychophyton mentagrophytes; in short: as §1
Kluyveromyces marxianus [6] = assay: Antifungal activity against Candida pseudotropicalis; format: functional; in short: as §1
Diutina rugosa = assay: Antifungal activity against Candida rugosa; format: functional; in short: as §1
Trichophyton rubrum [7] = assay: Antifungal activity against Trichophyton rubrum; format: functional; in short: as §1
Aspergillus niger [8] = assay: Antifungal activity against Aspergillus niger; Range is 16-32; format: functional; in short: as §1
Candida albicans [9] = assay: Antifungal activity against Candida stellatoidea; format: functional; in short: as §1
Mucor fragilis = assay: Antifungal activity against Mucor fragilis; format: functional; in short: as §1
Candida tropicalis [10] = assay: Antifungal activity against Candida tropicalis; Range is 8-16; format: functional; in short: as §1
Trichophyton benhamiae [11] = assay: Antifungal activity against Trichophyton mentagrophytes; Range is 4-8; format: functional, trychophyton mentagrophytes; in short: as §1
Candida albicans [12] = assay: Antifungal activity against Candida albicans; Range is 8-16; format: functional; in short: as §1
Candida tropicalis [13] = assay: Antifungal activity against Candida tropicalis; Range is 4-16; format: functional; in short: as §1
Trichophyton benhamiae [14] = assay: Antifungal activity against Trichophyton mentagrophytes; format: functional, trychophyton mentagrophytes; in short: as §1
Trichophyton rubrum [15] = assay: Antifungal activity against Trichophyton rubrum; Range is 1-2; format: functional; in short: as §1
Trichophyton rubrum [16] = assay: Antifungal activity against Trichophyton rubrum; Range is 8-32; format: functional
Candida albicans [17] = assay: Antifungal activity against Candida albicans; Range is 64-128; format: functional; in short: as §1
Candida albicans [18] = assay: Antifungal activity against Candida albicans; Range is 32-64; format: functional; in short: as §1
Aspergillus niger [19] = assay: Antifungal activity against Aspergillus niger; Range is 32-64; format: functional; in short: as §1
Candida tropicalis [20] = assay: Antifungal activity against Candida tropicalis; Range is 32-64; format: functional; in short: as §1
Aspergillus niger [21] = assay: Antifungal activity against Aspergillus niger; Range is 32-128; format: functional; in short: as §1
Trichophyton benhamiae [22] = assay: Antifungal activity against Trichophyton mentagrophytes; Range is 8-32; format: functional, trychophyton mentagrophytes; in short: as §1
Trichophyton rubrum [23] = assay: Antifungal activity against Trichophyton rubrum; Range is 16-32; format: functional; in short: as §1
Kluyveromyces marxianus [24] = assay: Antifungal activity against Candida pseudotropicalis; Range is 8-16; format: functional; in short: as §1
Trichophyton rubrum [25] = assay: Antifungal activity against Trichophyton rubrum; Range is 4-16; format: functional; in short: as §1
Candida albicans [26] = assay: Antifungal activity against Candida albicans; Range is 16-64; format: functional; in short: as §1
Kluyveromyces marxianus [27] = assay: Antifungal activity against Candida pseudotropicalis; Range is 2-4; format: functional; in short: as §1
Trichophyton rubrum [28] = assay: Antifungal activity against Trichophyton rubrum; Range is 2-4; format: functional; in short: as §1
Aspergillus niger [29] = assay: Antifungal activity against Aspergillus niger; Range is 8-16; format: functional; in short: as §1
Candida tropicalis [30] = assay: Antifungal activity against Candida tropicalis; Range is 4-8; format: functional; in short: as §1
Candida albicans [31] = assay: Antifungal activity against Candida albicans; Range is 16-32; format: functional; in short: as §1
Trichophyton benhamiae [32] = assay: Antifungal activity against Trichophyton mentagrophytes; Range is 16-32; format: functional; conditions: trychophyton mentagrophytes
Aspergillus niger [33] = assay: Antifungal activity against Aspergillus niger; Range is 64-128; format: functional; in short: as §1
Trichophyton rubrum [34] = assay: Antifungal activity against Trichophyton rubrum; Range is 4-8; format: functional; in short: as §1

Compound: Cc1nc(C)c2nc(-c3ccc(F)cc3)nnc2c1NC(=O)c1ccccc1
- MIC (Candida albicans [1]): 128 µg/mL (≈ 343 µM)
- MIC (Aspergillus niger [2]): 128 µg/mL (≈ 343 µM)
- MIC (Candida parapsilosis; Lodderomyces parapsilosis): 128 µg/mL (≈ 343 µM)
- MIC (Candida tropicalis [3]): 128 µg/mL (≈ 343 µM)
- MIC (Trichophyton rubrum [4]): 32 µg/mL (≈ 85.7 µM)
- MIC (Trichophyton benhamiae [5]): 64 µg/mL (≈ 171 µM)
- MIC (Kluyveromyces marxianus [6]): 128 µg/mL (≈ 343 µM)

Compound: Fc1ccc(-c2nnc3ccncc3n2)cc1
- MIC (Diutina rugosa): 8 µg/mL (≈ 35.4 µM)
- MIC (Trichophyton rubrum [7]): 4 µg/mL (≈ 17.7 µM)
- MIC (Aspergillus niger [8]): 16 µg/mL (≈ 70.7 µM)
- MIC (Candida parapsilosis; Lodderomyces parapsilosis): 8 µg/mL (≈ 35.4 µM)
- MIC (Candida albicans [9]): 8 µg/mL (≈ 35.4 µM)
- MIC (Mucor fragilis): 64 µg/mL (≈ 283 µM)
- MIC (Candida tropicalis [10]): 8 µg/mL (≈ 35.4 µM)
- MIC (Trichophyton benhamiae [11]): 4 µg/mL (≈ 17.7 µM)
- MIC (Candida albicans [12]): 8 µg/mL (≈ 35.4 µM)
- MIC (Kluyveromyces marxianus [6]): 8 µg/mL (≈ 35.4 µM)

Compound: c1cncc(-c2nnc3ccncc3n2)c1
- MIC (Diutina rugosa): 16 µg/mL (≈ 76.5 µM)
- MIC (Candida tropicalis [13]): 4 µg/mL (≈ 19.1 µM)
- MIC (Aspergillus niger [8]): 16 µg/mL (≈ 76.5 µM)
- MIC (Candida parapsilosis; Lodderomyces parapsilosis): 16 µg/mL (≈ 76.5 µM)
- MIC (Candida albicans [9]): 32 µg/mL (≈ 153 µM)
- MIC (Trichophyton benhamiae [14]): 4 µg/mL (≈ 19.1 µM)
- MIC (Mucor fragilis): > 128 µg/mL
- MIC (Trichophyton rubrum [15]): 1 µg/mL (≈ 4.78 µM)
- MIC (Candida albicans [12]): 8 µg/mL (≈ 38.2 µM)
- MIC (Kluyveromyces marxianus [6]): 4 µg/mL (≈ 19.1 µM)

Compound: FC(F)(F)c1ccc(-c2nnc3ccncc3n2)cc1
- MIC (Diutina rugosa): > 128 µg/mL
- MIC (Trichophyton rubrum [16]): 8 µg/mL (≈ 29 µM)
- MIC (Aspergillus niger [2]): 128 µg/mL (≈ 463 µM)
- MIC (Candida parapsilosis; Lodderomyces parapsilosis): 128 µg/mL (≈ 463 µM)
- MIC (Candida albicans [9]): > 128 µg/mL
- MIC (Trichophyton benhamiae [14]): 64 µg/mL (≈ 232 µM)
- MIC (Mucor fragilis): > 128 µg/mL
- MIC (Candida albicans [17]): 64 µg/mL (≈ 232 µM)
- MIC (Candida tropicalis [3]): 128 µg/mL (≈ 463 µM)
- MIC (Kluyveromyces marxianus [6]): 128 µg/mL (≈ 463 µM)

Compound: CCCc1nnc2ccncc2n1
- MIC (Diutina rugosa): 64 µg/mL (≈ 367 µM)
- MIC (Trichophyton rubrum [16]): 8 µg/mL (≈ 45.9 µM)
- MIC (Candida parapsilosis; Lodderomyces parapsilosis): 64 µg/mL (≈ 367 µM)
- MIC (Candida albicans [9]): 64 µg/mL (≈ 367 µM)
- MIC (Candida albicans [18]): 32 µg/mL (≈ 184 µM)
- MIC (Trichophyton benhamiae [14]): 32 µg/mL (≈ 184 µM)
- MIC (Aspergillus niger [19]): 32 µg/mL (≈ 184 µM)
- MIC (Mucor fragilis): 64 µg/mL (≈ 367 µM)
- MIC (Candida tropicalis [20]): 32 µg/mL (≈ 184 µM)
- MIC (Kluyveromyces marxianus [6]): 16 µg/mL (≈ 91.8 µM)

Compound: Cc1cc2nnc(C)nc2c(C)n1
- MIC (Diutina rugosa): 64 µg/mL (≈ 367 µM)
- MIC (Candida albicans [1]): 8 µg/mL (≈ 45.9 µM)
- MIC (Aspergillus niger [21]): 32 µg/mL (≈ 184 µM)
- MIC (Candida albicans [9]): 64 µg/mL (≈ 367 µM)
- MIC (Mucor fragilis): 16 µg/mL (≈ 91.8 µM)
- MIC (Trichophyton benhamiae [22]): 8 µg/mL (≈ 45.9 µM)
- MIC (Trichophyton rubrum [23]): 16 µg/mL (≈ 91.8 µM)
- MIC (Candida tropicalis [3]): 32 µg/mL (≈ 184 µM)
- MIC (Kluyveromyces marxianus [24]): 8 µg/mL (≈ 45.9 µM)

Compound: c1cc2nnc(C3CCCCC3)nc2cn1
- MIC (Diutina rugosa): 32 µg/mL (≈ 149 µM)
- MIC (Trichophyton rubrum [25]): 4 µg/mL (≈ 18.7 µM)
- MIC (Candida parapsilosis; Lodderomyces parapsilosis): 64 µg/mL (≈ 299 µM)
- MIC (Candida albicans [9]): 32 µg/mL (≈ 149 µM)
- MIC (Trichophyton benhamiae [14]): 16 µg/mL (≈ 74.7 µM)
- MIC (Aspergillus niger [19]): 32 µg/mL (≈ 149 µM)
- MIC (Mucor fragilis): 64 µg/mL (≈ 299 µM)
- MIC (Candida albicans [26]): 16 µg/mL (≈ 74.7 µM)
- MIC (Candida tropicalis [20]): 32 µg/mL (≈ 149 µM)
- MIC (Kluyveromyces marxianus [6]): 32 µg/mL (≈ 149 µM)

Compound: c1cc(-c2nnc3ccncc3n2)ccn1
- MIC (Diutina rugosa): 32 µg/mL (≈ 153 µM)
- MIC (Candida albicans [1]): 8 µg/mL (≈ 38.2 µM)
- MIC (Kluyveromyces marxianus [27]): 2 µg/mL (≈ 9.56 µM)
- MIC (Trichophyton rubrum [28]): 2 µg/mL (≈ 9.56 µM)
- MIC (Candida parapsilosis; Lodderomyces parapsilosis): 8 µg/mL (≈ 38.2 µM)
- MIC (Candida albicans [9]): 32 µg/mL (≈ 153 µM)
- MIC (Aspergillus niger [29]): 8 µg/mL (≈ 38.2 µM)
- MIC (Trichophyton benhamiae [14]): 4 µg/mL (≈ 19.1 µM)
- MIC (Mucor fragilis): 32 µg/mL (≈ 153 µM)
- MIC (Candida tropicalis [30]): 4 µg/mL (≈ 19.1 µM)

Compound: Fc1ccc(-c2nnc3ccncc3n2)c(F)c1
- MIC (Trichophyton rubrum [7]): 2 µg/mL (≈ 8.19 µM)
- MIC (Aspergillus niger [8]): 16 µg/mL (≈ 65.5 µM)
- MIC (Candida parapsilosis; Lodderomyces parapsilosis): 16 µg/mL (≈ 65.5 µM)
- MIC (Trichophyton benhamiae [14]): 8 µg/mL (≈ 32.8 µM)
- MIC (Candida albicans [31]): 16 µg/mL (≈ 65.5 µM)
- MIC (Candida tropicalis [3]): 16 µg/mL (≈ 65.5 µM)
- MIC (Kluyveromyces marxianus [6]): 32 µg/mL (≈ 131 µM)

Compound: NYSTATIN
- MIC (Diutina rugosa): > 128 µg/mL
- MIC (Candida albicans [1]): 16 µg/mL
- MIC (Trichophyton rubrum [7]): 32 µg/mL
- MIC (Aspergillus niger [2]): 16 µg/mL
- MIC (Candida parapsilosis): 16 µg/mL
- MIC (Candida albicans [9]): > 128 µg/mL
- MIC (Mucor fragilis): 16 µg/mL
- MIC (Trichophyton benhamiae [32]): 16 µg/mL
- MIC (Candida tropicalis [3]): 16 µg/mL
- MIC (Kluyveromyces marxianus [6]): 8 µg/mL

Compound: CN(C)c1ccc(-c2nnc3ccncc3n2)cc1
- MIC (Candida albicans [1]): 64 µg/mL (≈ 255 µM)
- MIC (Trichophyton rubrum [28]): 2 µg/mL (≈ 7.96 µM)
- MIC (Aspergillus niger [21]): 32 µg/mL (≈ 127 µM)
- MIC (Candida parapsilosis; Lodderomyces parapsilosis): 64 µg/mL (≈ 255 µM)
- MIC (Trichophyton benhamiae [14]): 8 µg/mL (≈ 31.8 µM)
- MIC (Candida tropicalis [3]): 64 µg/mL (≈ 255 µM)
- MIC (Kluyveromyces marxianus [6]): 32 µg/mL (≈ 127 µM)

Compound: C(=C\N1CCCCC1)/c1nnc2ccncc2n1
- MIC (Aspergillus niger [33]): 64 µg/mL (≈ 265 µM)
- MIC (Candida parapsilosis; Lodderomyces parapsilosis): 128 µg/mL (≈ 530 µM)
- MIC (Trichophyton benhamiae [14]): 16 µg/mL (≈ 66.3 µM)
- MIC (Trichophyton rubrum [34]): 4 µg/mL (≈ 16.6 µM)
- MIC (Candida albicans [17]): 64 µg/mL (≈ 265 µM)
- MIC (Candida tropicalis [3]): 128 µg/mL (≈ 530 µM)
- MIC (Kluyveromyces marxianus [6]): 128 µg/mL (≈ 530 µM)
